The source of these data is ChEMBL document CHEMBL1149585, “Toward the development of chemoprevention agents. Part 1: Design, synthesis, and anti-inflammatory activities of a new class of 2,5-disubstituted-dioxacycloalkanes” (Bioorg Med Chem, 2007).

Data set [1] has as its system Mus musculus. The data set is described as follows: Inhibition of xylene-induced ear edema in Kunming mouse at 20 mg/kg, po after 2 hrs relative to control. It counts as functional. The essentials:
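Male Kunming mice (groups of 12; n = 11 per table footnote) were dosed orally as a suspension in 0.5% CMC, with CMC vehicle and positive control groups. After 30 min, 0.03 ml xylene went on both surfaces of the right ear, with the left ear as control. Mice were killed 2 h later. 7 mm ear punches were weighed, and edema was taken as right minus left weight. Groups were compared by one-way ANOVA, p < 0.05.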

Data set [2] relates to Mus musculus. The experiment in a line: Toxicity in mouse assessed as tail bleeding time at 200 mg/kg, po after 30 mins. More on the design: dose 200 mg/kg, route oral. It is filed as organism-based. Particulars: in vivo, 0.5 h. The essentials:
(§1)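 Male mice (18–22 g) were dosed orally, and bleeding time was recorded before dosing and at each post-dose time. Each mouse was held in a tube with its tail protruding, and a 2 mm tail cut was made. Blood was wiped away with tissue every 30 s until bleeding ceased, and the time was recorded. The comparison group received NS.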

Data set [3] deals with Mus musculus. The data set is described as follows: Toxicity in mouse assessed as tail bleeding time at 200 mg/kg, po after 45 mins. It counts as organism-based. The arrangement: dose 200 mg/kg, route oral. Particulars: in vivo, 0.75 h. The essentials: as §1
Data set [4] has as its system Mus musculus. The experiment in a line: Toxicity in mouse assessed as tail bleeding time at 200 mg/kg, po after 60 mins. It is filed as organism-based. More on the design: dose 200 mg/kg, route oral. Particulars: in vivo, 1 h. The essentials:
as §1

The test system of data set [5] is Mus musculus. The experiment in a line: Toxicity in mouse assessed as tail bleeding time at 200 mg/kg, po after 90 mins. It is filed as organism-based. More on the design: dose 200 mg/kg, route oral. Conditions: in vivo, 1.5 h. The essentials: as §1

A word on the inhibition in vivo: it is the relative decrease from the control value, in per cent. A higher inhibition in vivo goes with strong suppression. In the case of `O=C(N[C@H]1CCO[C@H](c2cccc([N+](=O)[O-])c2)OC1)c1ccccc1`, 20 mg/kg produced 20.8% inhibition in vivo with Mus musculus [1].
`C[C@@H]1O[C@@H](c2ccc([N+](=O)[O-])cc2)OC[C@H]1NC(=O)Cc1ccccc1` came in with an inhibition in vivo at 20 mg/kg with Mus musculus [1] of 55.8%. Besides, the Activity in the data set on Mus musculus [2] was 117.8 s; in the data set with Mus musculus [3], 118.5 s; in the data set on Mus musculus [4], 117.9 s; with Mus musculus [5], 117.2 s.
On the same counts, the results for `Cc1ccc([C@H]2OC[C@@H](NC(=O)Cc3ccccc3)[C@H](C)O2)cc1` are 41%, 117.9 s, 118.6 s, 119 s and 118.5 s.
Take `C[C@@H]1O[C@@H](c2ccccc2)OC[C@H]1NC(=O)Cc1ccccc1`: at 20 mg/kg the inhibition in vivo with Mus musculus [1] was 40%. In addition, the Activity with Mus musculus [2] turned out to be 118.5 s; in the data set with Mus musculus [3], 119 s; in the data set with Mus musculus [4], 118.6 s; in the data set with Mus musculus [5] it was 117.9 s.
Regarding `C[C@@H]1O[C@@H](c2ccccc2)OC[C@H]1NC(=O)c1ccccc1`, the inhibition in vivo at 20 mg/kg in the data set on Mus musculus [1] was 43.9%.
Compound `O=C(Cc1ccccc1)N[C@H]1CCO[C@@H](c2ccc([N+](=O)[O-])cc2)OC1` had an inhibition in vivo at 20 mg/kg in the data set with Mus musculus [1] of 19.6%.
`O=C(Cc1ccccc1)N[C@H]1CO[C@@H](c2cccc([N+](=O)[O-])c2)OC1` yielded an inhibition in vivo at 20 mg/kg in the data set on Mus musculus [1] of 41.3%. In addition, the Activity stood at 117.7 s with Mus musculus [2], 118.5 s in the data set on Mus musculus [3], 119.2 s in the data set on Mus musculus [4] and 118.6 s with Mus musculus [5].
On the same counts, the results for `C[C@@H]1O[C@H](c2ccc([N+](=O)[O-])cc2)OC[C@H]1NC(=O)c1ccccc1` are 55.4%, 117.8 s, 118.1 s, 118.8 s and 119 s.
For the compound `O=C(N[C@H]1CCO[C@@H](c2ccc([N+](=O)[O-])cc2)OC1)c1ccccc1`, in the data set with Mus musculus [1], the inhibition in vivo at 20 mg/kg is 20.2%.
The compound `O=C(N[C@H]1CO[C@H](c2ccc(Cl)cc2)OC1)c1ccccc1` yielded an inhibition in vivo at 20 mg/kg in the data set with Mus musculus [1] of 47.4%. The Activity was 119 s in the data set with Mus musculus [2], 118.9 s in the data set with Mus musculus [3], 118.7 s in the data set with Mus musculus [4] and 119.6 s in the data set on Mus musculus [5].
On the same counts, the results for `O=C(Cc1ccccc1)N[C@H]1CO[C@H](c2ccc(Cl)cc2)OC1` are 42%, 117.9 s, 119.2 s, 119.5 s and 118.4 s.
Take `C[C@@H]1O[C@H](/C=C/c2ccccc2)OC[C@H]1NC(=O)Cc1ccccc1`: in the data set on Mus musculus [1], at 20 mg/kg the inhibition in vivo was 33.3%.
In the data set on Mus musculus [1], `C[C@@H]1O[C@@H](c2cccc([N+](=O)[O-])c2)OC[C@H]1NC(=O)Cc1ccccc1` returned an inhibition in vivo at 20 mg/kg of 47.1%. For the same compound, the Activity with Mus musculus [2] turned out to be 120.1 s; with Mus musculus [3], 118.7 s; in the data set on Mus musculus [4], 118.5 s; with Mus musculus [5], 118.6 s.
On the same counts, the results for `O=C(Cc1ccccc1)N[C@H]1CO[C@@H](c2ccccc2)OC1` are 38.5%, 118.5 s, 119.3 s, 117.8 s and 118.9 s.
As to `O=C(Cc1ccccc1)N[C@H]1CCCO[C@@H](c2ccc(Cl)cc2)OC1`, at 20 mg/kg the inhibition in vivo with Mus musculus [1] was 23.7%.
The same measure, in the same setting: to `O=C(Cc1ccccc1)N[C@H]1CO[C@@H](/C=C/c2ccccc2)OC1` belongs 27.2%.
For `Cc1ccc([C@H]2OC[C@H](NC(=O)Cc3ccccc3)CO2)cc1`, the inhibition in vivo at 20 mg/kg in the data set with Mus musculus [1] came out at 35.6%. Further, the Activity in the data set on Mus musculus [2] amounted to 117.2 s; in the data set with Mus musculus [3], 118.6 s; in the data set with Mus musculus [4] it was 118.4 s; in the data set on Mus musculus [5], 119.2 s.
On the same counts, the results for `Cc1ccc([C@@H]2OC[C@@H](NC(=O)Cc3ccccc3)[C@@H](C)O2)cc1` are 42.3%, 117.9 s, 118.6 s, 119 s and 118.5 s.
`O=C(Cc1ccccc1)N[C@H]1CCO[C@H](c2cccc([N+](=O)[O-])c2)OC1`: the inhibition in vivo at 20 mg/kg in the data set with Mus musculus [1] came to 20.1%.
In the data set on Mus musculus [1], `C[C@@H]1O[C@H](c2cccc([N+](=O)[O-])c2)OC[C@H]1NC(=O)Cc1ccccc1` displayed an inhibition in vivo at 20 mg/kg of 46.5%. Further, the Activity in the data set with Mus musculus [2] amounted to 120.1 s; in the data set on Mus musculus [3], 118.7 s; in the data set on Mus musculus [4], 118.5 s; in the data set on Mus musculus [5], 118.6 s.
Take `O=C(N[C@H]1CCO[C@H](c2ccc([N+](=O)[O-])cc2)OC1)c1ccccc1`: in the data set with Mus musculus [1], the inhibition in vivo at 20 mg/kg came to 19.2%.
Still for that read-out and setting: with `O=C(N[C@H]1CCO[C@@H](c2cccc([N+](=O)[O-])c2)OC1)c1ccccc1` the figure was 21.8%; with `O=C(Cc1ccccc1)N[C@H]1CCCO[C@H](c2ccc(Cl)cc2)OC1`, 23.1%; with `O=C(Cc1ccccc1)N[C@H]1CCCO[C@H](c2ccc([N+](=O)[O-])cc2)OC1`, 19.9%.
On the same count and under the same terms, to `O=C(Cc1ccccc1)N[C@H]1CCCO[C@H](c2cccc([N+](=O)[O-])c2)OC1` belongs 19.2%; to `C[C@@H]1O[C@@H](/C=C/c2ccccc2)OC[C@H]1NC(=O)Cc1ccccc1`, 32.1%.
In the case of `O=C(Cc1ccccc1)N[C@H]1CO[C@H](/C=C/c2ccccc2)OC1`, in the data set with Mus musculus [1], testing at 20 mg/kg gave an inhibition in vivo of 29.5%.
On the same count and under the same terms, with `O=C(Cc1ccccc1)N[C@H]1CCO[C@H](c2ccc(Cl)cc2)OC1` the figure was 23.7%; with `O=C(Cc1ccccc1)N[C@H]1CCCO[C@@H](c2cccc([N+](=O)[O-])c2)OC1`, 19.9%; with `O=C(N[C@H]1CCO[C@@H](c2ccc(Cl)cc2)OC1)c1ccccc1`, 28.2%.
For `C[C@@H]1O[C@H](c2cccc([N+](=O)[O-])c2)OC[C@H]1NC(=O)c1ccccc1`, the Activity in the data set on Mus musculus [2] is 118.9 s; in the data set on Mus musculus [3], 118.2 s; in the data set with Mus musculus [4], 119.5 s; with Mus musculus [5], 118.2 s.
Regarding `O=C(Cc1ccccc1)N[C@H]1CCCO[C@@H](c2ccc([N+](=O)[O-])cc2)OC1`, the inhibition in vivo at 20 mg/kg in the data set on Mus musculus [1] is 20.8%.
Same read-out and setting: to `O=C(Cc1ccccc1)N[C@H]1CCO[C@H](c2ccc([N+](=O)[O-])cc2)OC1` belongs 18.9%; to `O=C(Cc1ccccc1)N[C@H]1CCO[C@@H](c2ccc(Cl)cc2)OC1`, 24.4%.
Same read-out and setting: to `O=C(Cc1ccccc1)N[C@H]1CCO[C@@H](c2cccc([N+](=O)[O-])c2)OC1` belongs 21.2%; to `O=C(N[C@H]1CCO[C@H](c2ccc(Cl)cc2)OC1)c1ccccc1`, 29.5%.
